LGR2 antag – inhibitors of bursicon-induced Drosophila LGR2 receptor cAMP signaling. HEK293 LGR2, CRE-luciferase, bursicon-stimulated, 4 h. inhibition, % at 9.99 µM. 0.35% of 380,000 active. AID 720647;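 active = drop in luminescence signal, shown as inhibition above about 50% in the replicate tests, limit read from the data, passing the limit was not always enough; inconclusive = probably only some replicates passing the limit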;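 also: agonist challenge used bursicon conditioned medium at about half maximal strength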
XiGFP reactiv – reactivates the inactive X chromosome in mouse fibroblasts; XiGFP mouse fibroblasts, % GFP-positive cells imaging, 3 d; cells co-treated with 5-aza-dC sensitizer; scaled so ellipticine positive control = 100%; activation, % at 7.58 µM; 0.055% of 360,000 active; AID 743238;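 active = mean normalized replicate activation at least 10% and every replicate at or above 10%; inconclusive = only one of the two criteria met; inactive = mean below 10% and not all replicates reach 10%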
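Material: XiGFP fibroblasts, SV40-immortalized. Buffer or medium: DMEM plus 5-aza-dC sensitizer. Compound: single concentration per compound, delivered by pin transfer. Times: 3 days compound exposure. Controls: ellipticine 6 µM.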
TWEAK-Fn14 inh – blocks TWEAK-Fn14 interaction in a reporter cell assay; inhibition, % at 10 µM; 2% of 360,000 active; TWEAK-stimulated Fn14 reporter cells, luciferase luminescence, 8 h; in the data active = inhibition above about 50%
TROY NFkB inh – inhibitors of TROY-dependent NF-kB signaling; inhibition, % at 10 µM; AID 1347056; 0.98% of 360,000 active; Q293 LMP1-TROYcd NF-kB luciferase reporter, 4 h;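 active = compounds whose plate-normalised and pattern-corrected inhibition of the luciferase reporter signal at the single screening dose is 50% or more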
FN deposition inh – fibronectin deposition inhibition; inhibition, % at 12.6 µM; 0.086% of 350,000 active; AH1F fibroblasts, Alexa488-fibronectin deposition fluorescence, overnight;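 active = mean inhibition across replicates of 30% or more, regardless of how many single replicates reach that level; inconclusive = mean under 30% yet at least half of replicates reach 30%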
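Material: AH1F fibroblast monolayer depositing Alexa488-labelled fibronectin into matrix | Input: 10000 AH1F cells/well | Medium: DMEM plus 2% serum, read in PBS | Reagent: Alexa488-fibronectin, 24 nM final in well | Compound dosing: One dose per compound, pinned | Schedule: 1 h adhesion, overnight exposure | Measured by: Fluorescence at 485 nm excitation, 525 nm emission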
EWS-Fli block – inhibitors of EWS/Fli oncoprotein transcriptional activity | A673 NR0B1-luciferase reporter, viability-normalised | inhibition, % at 12.6 µM | 0.67% of 350,000 active;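 active = mean inhibition of at least 50% after viability correction, with every replicate also passing that limit; inconclusive = mean reaches 50% but only one of two replicates passes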;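 also: firefly luciferase signal divided by Alamar Blue viability fluorescence both relative to DMSO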
Numbers stand for hits. Only some compounds are listed: those with a hit (about 2.3% of all), similar ones and a draw of the others.

For Cc1c(C(=O)Nc2ccc3c(c2)OCCO3)sc2ncnc(N3CCCCC3C)c12 (stereo unspecified) the results were LGR2 antag inactive, XiGFP reactiv inactive, TWEAK-Fn14 inh 53, TROY NFkB inh inactive and FN deposition inh inactive.
For O=[N+]([O-])c1cc(C(F)(F)F)ccc1Sc1nccn1Cc1ccccc1 the results were TWEAK-Fn14 inh inactive, TROY NFkB inh inactive and FN deposition inh inactive.
For COc1ccc(CN(C)C[C@H]2Oc3c(NC(=O)c4cc(C)nn4C)cccc3C(=O)N([C@H](C)CO)C[C@@H]2C)cc1 the results were LGR2 antag inactive, XiGFP reactiv inactive and EWS-Fli block inactive.
Screening Cc1cc(Nc2ccccc2Cl)nc(-c2ccccc2O)n1 returned LGR2 antag inactive, XiGFP reactiv inactive, TWEAK-Fn14 inh inactive, TROY NFkB inh inactive, FN deposition inh inactive and EWS-Fli block inactive.
For COc1ccc(Nc2nc3ccc(C)cc3cc2C#N)c(OC)c1 the results were XiGFP reactiv inactive, TWEAK-Fn14 inh 85, TROY NFkB inh inactive, FN deposition inh inactive and EWS-Fli block inactive.
Screening COCCN1CCN(C(=O)c2cc(COc3ccc(F)c(F)c3)on2)CC1 returned LGR2 antag inactive, XiGFP reactiv inactive, TWEAK-Fn14 inh 77, TROY NFkB inh inactive, FN deposition inh inactive and EWS-Fli block inactive.
For O=C(CCCN1C(=O)/C(=C/c2ccc3c(c2)OCO3)SC1=S)Nc1cccc(C(=O)O)c1 the results were LGR2 antag inactive, XiGFP reactiv inactive, TWEAK-Fn14 inh 56, TROY NFkB inh inactive and EWS-Fli block inactive.
`O=C(Nc1ccccc1C(=O)O)c1cccc(NC(=O)c2ccccc2Cl)c1` gave LGR2 antag inactive, XiGFP reactiv inactive, TWEAK-Fn14 inh inactive, TROY NFkB inh inactive, FN deposition inh inactive and EWS-Fli block inactive.
CC(C)(C)c1ccc(NC(=O)COc2ccc(-n3ccnc3)cc2)cc1 was read as TWEAK-Fn14 inh 93.4 and TROY NFkB inh 75.5.
Screening CC(C)NC(=O)N(C)C[C@H]1OCCCC[C@H](C)Oc2ccc(NC(=O)Cc3ccccc3)cc2C(=O)N([C@@H](C)CO)C[C@@H]1C returned LGR2 antag inactive, XiGFP reactiv inactive and FN deposition inh inactive.
Cc1ccc2c(c1)-c1nc3ccccc3cc1C2=NC1CCCCC1 was read as XiGFP reactiv inactive, TWEAK-Fn14 inh inactive, TROY NFkB inh inactive, FN deposition inh inactive and EWS-Fli block inactive.
For CCCNC(=O)Nc1ccc2c(c1)C(=O)N(C)C[C@H](OC)[C@H](C)CN(Cc1ccc(-c3ccccn3)cc1)[C@H](C)CO2 the results were LGR2 antag inactive, XiGFP reactiv inactive, FN deposition inh inactive and EWS-Fli block inactive.
Cc1ccccc1Cn1nnc2c1C(=O)c1ccccc1C2=O was read as TWEAK-Fn14 inh inactive, TROY NFkB inh 50 and FN deposition inh inactive.
For C[C@@H]1CN([C@H](C)CO)C(=O)c2cccc(NC(=O)c3nc4ccccc4s3)c2O[C@@H]1CN(C)Cc1ccncc1 the results were LGR2 antag inactive, XiGFP reactiv inactive and EWS-Fli block inactive.
For CCCNC(=O)C[C@@H]1C[C@@H]2c3cc(NC(=O)COC)ccc3O[C@@H]2[C@H](CO)O1 the results were LGR2 antag inactive, XiGFP reactiv inactive and EWS-Fli block inactive.
Screening O=S(=O)(NC1c2cccc3cccc(c23)C1Sc1ncccn1)c1ccccc1 (stereo unspecified) returned LGR2 antag inactive, XiGFP reactiv inactive, TWEAK-Fn14 inh 108, TROY NFkB inh 91, FN deposition inh inactive and EWS-Fli block inactive.
For O=C(COc1cccc(NC(=O)c2cccc([N+](=O)[O-])c2)c1)c1ccc(F)cc1 the results were TWEAK-Fn14 inh inactive and TROY NFkB inh inactive.
CCn1c(NC(=O)Nc2ccccc2OC)nc2ccccc21 was read as TWEAK-Fn14 inh 62.
For O=C1S/C(=C\c2ccc(O)c([N+](=O)[O-])c2)C(=O)N1c1ccccc1Cl the results were LGR2 antag inactive, XiGFP reactiv inactive, TWEAK-Fn14 inh inactive, TROY NFkB inh 54, FN deposition inh inactive and EWS-Fli block inactive.
`CCn1c(=N)n(CC(=O)c2ccc(Br)s2)c2ccccc21` gave LGR2 antag inactive, XiGFP reactiv inactive, TWEAK-Fn14 inh inactive, TROY NFkB inh inactive, FN deposition inh inactive and EWS-Fli block inactive.
Screening Cc1noc(C)c1NC(=O)Nc1cccc2c1O[C@H](CN(C)C(=O)Nc1cccc3ccccc13)[C@H](C)CN([C@@H](C)CO)C2=O returned LGR2 antag inactive, XiGFP reactiv inactive and EWS-Fli block inactive.
For Cc1[nH]c2ccccc2c1C(=O)CSc1nc2cc(S(=O)(=O)N3CCCCC3)ccc2o1 the results were TWEAK-Fn14 inh 55, TROY NFkB inh inactive and FN deposition inh inactive.
Screening Cc1cc(C)n2nc(C(=O)NCc3cccc(C(F)(F)F)c3)nc2n1 returned LGR2 antag inactive, XiGFP reactiv inactive, TWEAK-Fn14 inh inactive, TROY NFkB inh 51.1, FN deposition inh inactive and EWS-Fli block inactive.
`CC1CCc2nc(NC(=O)c3ccco3)sc2C1` (stereo unspecified) gave TWEAK-Fn14 inh 96 and TROY NFkB inh 66.
`C[C@@H]1CN([C@H](C)CO)C(=O)c2cc(C#CC3(O)CCCC3)cnc2O[C@@H]1CN(C)C(=O)Nc1ccc2c(c1)OCO2` gave LGR2 antag inactive, XiGFP reactiv inactive and EWS-Fli block inactive.
`O=C(NC1CC1)c1sc2cc(Cl)ccc2c1Cl` gave LGR2 antag inactive, XiGFP reactiv inactive, TWEAK-Fn14 inh inactive, TROY NFkB inh inactive, FN deposition inh inactive and EWS-Fli block inactive.
CCOC(=O)N1CCN(C(=O)c2ccc(NS(C)(=O)=O)cc2)CC1 was read as LGR2 antag inactive, TWEAK-Fn14 inh inactive, TROY NFkB inh inactive and EWS-Fli block inactive.
COc1ccc(C(C(=O)NCC2CCCO2)N(Cc2ccco2)C(=O)c2snc(C(N)=O)c2N)cc1OC (stereo unspecified) was read as LGR2 antag inactive, XiGFP reactiv inactive, TWEAK-Fn14 inh 51.7, TROY NFkB inh inactive, FN deposition inh inactive and EWS-Fli block inactive.
`CO[C@@H]1CN(C)C(=O)c2cc(NS(=O)(=O)c3ccccc3)ccc2OC[C@H](C)N(Cc2ccccn2)C[C@H]1C` gave LGR2 antag inactive, XiGFP reactiv inactive, FN deposition inh inactive and EWS-Fli block inactive.
Screening COc1ccc(S(=O)(=O)Nc2ccc3c(c2)C(=O)N([C@@H](C)CO)C[C@H](C)[C@H](CN(C)S(=O)(=O)c2ccccc2)OCCCC[C@H](C)O3)cc1 returned LGR2 antag inactive, XiGFP reactiv inactive and EWS-Fli block inactive.
For Cc1nc(N2CCC(C)CC2)c2c(C)c(C(=O)Nc3ccc4c(c3)OCCO4)sc2n1 the results were LGR2 antag inactive, XiGFP reactiv inactive, TWEAK-Fn14 inh inactive, TROY NFkB inh inactive and FN deposition inh inactive.
For CC(O)(c1ccc(F)c(F)c1)c1nc(-c2cnc3ccccc3c2)cs1 (stereo unspecified) the results were LGR2 antag inactive, XiGFP reactiv inactive, TWEAK-Fn14 inh 55, TROY NFkB inh inactive, FN deposition inh inactive and EWS-Fli block inactive.
